Activity calls are given as the source filed them. No cut-off for these calls is given here.
How the values were obtained:
Histone deacetylase 1 = Histone deacetylase 1 (Homo sapiens, UniProt Q13547); test: Inhibition of full length human C-terminal His-tagged/C-terminal Flag-tagged HDAC1 using fluorogenic acetylated peptide as substrate incubated for 30 mins by fluorescence plate reader assay
Histone deacetylase 2 = Histone deacetylase 2 (Homo sapiens, UniProt Q92769)
[1] = target: DNA (cytosine-5)-methyltransferase 1 (Homo sapiens, UniProt P26358); test: Inhibition of human DNMT1 enzyme using polydeoxy-inosine polydeoxy-cytosine DNA as substrate incubated for 15 mins in presence of SAM by TR-FRET assay
Chain of DNA (cytosine-5)-methyltransferase 1 (P26358 whole entry): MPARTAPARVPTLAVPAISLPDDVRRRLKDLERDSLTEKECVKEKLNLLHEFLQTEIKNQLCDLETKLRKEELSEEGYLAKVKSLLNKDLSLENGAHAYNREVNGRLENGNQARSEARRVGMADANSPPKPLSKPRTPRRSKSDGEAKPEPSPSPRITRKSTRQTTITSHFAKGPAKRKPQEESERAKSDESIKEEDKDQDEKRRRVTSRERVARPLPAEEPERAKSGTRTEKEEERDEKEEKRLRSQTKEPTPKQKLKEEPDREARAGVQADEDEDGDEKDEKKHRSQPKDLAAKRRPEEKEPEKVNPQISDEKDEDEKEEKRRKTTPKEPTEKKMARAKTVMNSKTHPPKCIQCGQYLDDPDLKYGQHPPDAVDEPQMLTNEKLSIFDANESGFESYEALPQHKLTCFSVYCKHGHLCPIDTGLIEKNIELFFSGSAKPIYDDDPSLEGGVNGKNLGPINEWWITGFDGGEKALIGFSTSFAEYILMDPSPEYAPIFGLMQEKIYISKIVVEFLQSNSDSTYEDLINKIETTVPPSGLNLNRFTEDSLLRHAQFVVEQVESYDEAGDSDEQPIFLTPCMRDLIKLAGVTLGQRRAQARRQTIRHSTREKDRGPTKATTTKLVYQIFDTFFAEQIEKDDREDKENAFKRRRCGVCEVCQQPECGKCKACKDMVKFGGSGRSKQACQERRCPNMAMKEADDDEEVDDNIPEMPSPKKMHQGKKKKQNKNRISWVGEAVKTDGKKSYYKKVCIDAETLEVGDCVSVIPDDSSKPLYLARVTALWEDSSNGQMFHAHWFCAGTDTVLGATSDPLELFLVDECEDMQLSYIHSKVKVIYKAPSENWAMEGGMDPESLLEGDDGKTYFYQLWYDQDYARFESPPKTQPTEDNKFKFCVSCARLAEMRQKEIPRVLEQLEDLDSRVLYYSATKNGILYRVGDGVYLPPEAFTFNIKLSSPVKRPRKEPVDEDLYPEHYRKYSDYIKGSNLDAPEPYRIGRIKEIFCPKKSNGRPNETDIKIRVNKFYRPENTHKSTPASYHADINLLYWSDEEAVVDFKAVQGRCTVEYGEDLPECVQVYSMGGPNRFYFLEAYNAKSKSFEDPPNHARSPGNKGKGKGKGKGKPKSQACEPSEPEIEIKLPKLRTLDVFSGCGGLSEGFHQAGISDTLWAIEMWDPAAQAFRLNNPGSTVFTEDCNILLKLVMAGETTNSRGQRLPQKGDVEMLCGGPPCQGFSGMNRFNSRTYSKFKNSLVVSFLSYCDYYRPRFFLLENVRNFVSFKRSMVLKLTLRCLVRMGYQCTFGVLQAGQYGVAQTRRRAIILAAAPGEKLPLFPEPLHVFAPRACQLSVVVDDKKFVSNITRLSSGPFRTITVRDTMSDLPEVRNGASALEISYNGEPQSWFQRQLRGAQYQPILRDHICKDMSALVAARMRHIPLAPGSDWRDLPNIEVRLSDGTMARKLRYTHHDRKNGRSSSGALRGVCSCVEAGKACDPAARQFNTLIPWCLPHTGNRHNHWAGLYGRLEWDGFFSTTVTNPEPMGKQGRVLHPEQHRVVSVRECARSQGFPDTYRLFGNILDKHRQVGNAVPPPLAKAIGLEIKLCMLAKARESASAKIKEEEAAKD

[2] = target: Histone deacetylase 3/Nuclear receptor corepressor 2 (HDAC3/NCoR2) (Homo sapiens, UniProt O15379); test: Inhibition of full length human C-terminal His-tagged HDAC3/human N-terminal GST-agged NCOR2 using fluorogenic acetylated peptide as substrate incubated for 30 mins by fluorescence plate reader assay; assay type: protein-complex assay
Chain of Histone deacetylase 3/Nuclear receptor corepressor 2 (HDAC3/NCoR2) (O15379 whole entry): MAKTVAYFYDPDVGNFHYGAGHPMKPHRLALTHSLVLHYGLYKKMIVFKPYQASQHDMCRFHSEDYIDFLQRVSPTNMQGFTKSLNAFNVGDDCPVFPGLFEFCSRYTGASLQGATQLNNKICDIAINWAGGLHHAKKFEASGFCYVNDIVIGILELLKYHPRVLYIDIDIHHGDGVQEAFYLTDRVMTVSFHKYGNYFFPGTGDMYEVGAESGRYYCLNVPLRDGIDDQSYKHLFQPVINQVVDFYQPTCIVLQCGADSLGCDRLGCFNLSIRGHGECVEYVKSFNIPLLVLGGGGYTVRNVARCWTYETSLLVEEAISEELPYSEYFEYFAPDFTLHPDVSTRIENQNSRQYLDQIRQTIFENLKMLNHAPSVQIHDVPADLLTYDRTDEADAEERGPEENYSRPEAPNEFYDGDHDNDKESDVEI
Chain of Histone deacetylase 3/Nuclear receptor corepressor 2 (HDAC3/NCoR2) (Q9Y618 whole entry, further chain): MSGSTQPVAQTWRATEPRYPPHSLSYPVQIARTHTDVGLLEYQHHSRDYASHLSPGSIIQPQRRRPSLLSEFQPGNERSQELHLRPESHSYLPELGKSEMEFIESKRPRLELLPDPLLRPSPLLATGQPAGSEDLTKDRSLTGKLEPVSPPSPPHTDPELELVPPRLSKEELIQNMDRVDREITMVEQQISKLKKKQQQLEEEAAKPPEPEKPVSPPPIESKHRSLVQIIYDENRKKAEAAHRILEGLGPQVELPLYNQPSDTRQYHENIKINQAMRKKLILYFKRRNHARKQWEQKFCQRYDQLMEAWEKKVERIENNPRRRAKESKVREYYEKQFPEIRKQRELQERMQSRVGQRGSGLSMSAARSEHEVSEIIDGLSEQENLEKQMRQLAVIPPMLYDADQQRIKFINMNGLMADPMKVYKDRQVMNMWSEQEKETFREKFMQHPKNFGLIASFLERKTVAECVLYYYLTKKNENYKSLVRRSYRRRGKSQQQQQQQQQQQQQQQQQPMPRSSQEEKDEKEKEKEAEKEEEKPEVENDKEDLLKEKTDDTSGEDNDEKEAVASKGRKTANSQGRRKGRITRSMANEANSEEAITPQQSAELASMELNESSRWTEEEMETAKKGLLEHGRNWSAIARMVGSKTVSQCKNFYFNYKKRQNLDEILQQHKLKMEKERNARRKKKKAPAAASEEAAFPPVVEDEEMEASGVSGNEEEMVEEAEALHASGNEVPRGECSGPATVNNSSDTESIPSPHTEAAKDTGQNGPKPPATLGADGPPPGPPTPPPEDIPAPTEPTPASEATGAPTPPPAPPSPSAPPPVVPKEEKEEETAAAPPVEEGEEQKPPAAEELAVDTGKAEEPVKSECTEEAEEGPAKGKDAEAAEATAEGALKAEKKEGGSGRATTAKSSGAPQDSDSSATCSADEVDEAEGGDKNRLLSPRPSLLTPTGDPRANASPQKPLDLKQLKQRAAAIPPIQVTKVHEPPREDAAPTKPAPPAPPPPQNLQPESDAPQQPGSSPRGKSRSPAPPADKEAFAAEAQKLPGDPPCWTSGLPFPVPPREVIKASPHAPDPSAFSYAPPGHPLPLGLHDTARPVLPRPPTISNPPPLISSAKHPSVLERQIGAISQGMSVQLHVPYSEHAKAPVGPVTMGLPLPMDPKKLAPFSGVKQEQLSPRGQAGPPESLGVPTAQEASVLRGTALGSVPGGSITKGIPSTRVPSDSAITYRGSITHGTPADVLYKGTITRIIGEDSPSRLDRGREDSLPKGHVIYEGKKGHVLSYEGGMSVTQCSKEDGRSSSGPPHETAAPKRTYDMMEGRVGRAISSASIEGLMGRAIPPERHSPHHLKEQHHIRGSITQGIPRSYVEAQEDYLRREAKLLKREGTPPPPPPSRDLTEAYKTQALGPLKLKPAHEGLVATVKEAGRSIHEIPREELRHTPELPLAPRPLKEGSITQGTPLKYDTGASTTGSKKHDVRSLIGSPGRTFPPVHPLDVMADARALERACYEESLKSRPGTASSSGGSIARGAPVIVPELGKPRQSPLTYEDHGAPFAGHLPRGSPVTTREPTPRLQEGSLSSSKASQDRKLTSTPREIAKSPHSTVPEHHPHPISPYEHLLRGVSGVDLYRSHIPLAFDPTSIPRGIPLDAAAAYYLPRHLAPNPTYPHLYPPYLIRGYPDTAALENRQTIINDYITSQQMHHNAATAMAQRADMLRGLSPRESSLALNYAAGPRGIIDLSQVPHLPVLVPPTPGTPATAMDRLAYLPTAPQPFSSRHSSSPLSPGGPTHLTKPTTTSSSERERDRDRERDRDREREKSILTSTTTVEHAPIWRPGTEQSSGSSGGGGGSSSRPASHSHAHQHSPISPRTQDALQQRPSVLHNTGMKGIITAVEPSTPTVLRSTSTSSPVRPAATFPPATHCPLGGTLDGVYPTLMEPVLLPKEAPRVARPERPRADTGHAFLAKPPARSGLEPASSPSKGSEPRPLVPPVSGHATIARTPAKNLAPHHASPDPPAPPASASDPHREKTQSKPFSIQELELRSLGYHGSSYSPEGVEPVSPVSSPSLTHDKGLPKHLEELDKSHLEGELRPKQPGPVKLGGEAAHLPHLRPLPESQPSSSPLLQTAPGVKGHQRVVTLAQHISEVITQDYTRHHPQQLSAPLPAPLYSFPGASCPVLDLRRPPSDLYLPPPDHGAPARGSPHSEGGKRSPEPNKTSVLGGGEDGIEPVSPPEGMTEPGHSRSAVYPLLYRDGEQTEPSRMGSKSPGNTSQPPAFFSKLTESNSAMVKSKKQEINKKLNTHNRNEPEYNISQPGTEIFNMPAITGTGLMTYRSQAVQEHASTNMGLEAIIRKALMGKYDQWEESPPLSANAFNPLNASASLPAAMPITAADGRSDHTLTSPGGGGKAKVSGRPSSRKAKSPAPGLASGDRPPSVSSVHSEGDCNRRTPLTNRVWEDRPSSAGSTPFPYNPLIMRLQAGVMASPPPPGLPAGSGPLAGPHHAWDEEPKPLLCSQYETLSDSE

[3] = target: T1, Histone-lysine N-methyltransferase EHMT2 (Homo sapiens, UniProt Q96KQ7); test: Inhibition of human G9a enzyme using histone monomethyl-H3K9 peptide as substrate incubated for 1 hr in presence of SAM by TR-FRET assay
T1 sequence (Q96KQ7 whole entry): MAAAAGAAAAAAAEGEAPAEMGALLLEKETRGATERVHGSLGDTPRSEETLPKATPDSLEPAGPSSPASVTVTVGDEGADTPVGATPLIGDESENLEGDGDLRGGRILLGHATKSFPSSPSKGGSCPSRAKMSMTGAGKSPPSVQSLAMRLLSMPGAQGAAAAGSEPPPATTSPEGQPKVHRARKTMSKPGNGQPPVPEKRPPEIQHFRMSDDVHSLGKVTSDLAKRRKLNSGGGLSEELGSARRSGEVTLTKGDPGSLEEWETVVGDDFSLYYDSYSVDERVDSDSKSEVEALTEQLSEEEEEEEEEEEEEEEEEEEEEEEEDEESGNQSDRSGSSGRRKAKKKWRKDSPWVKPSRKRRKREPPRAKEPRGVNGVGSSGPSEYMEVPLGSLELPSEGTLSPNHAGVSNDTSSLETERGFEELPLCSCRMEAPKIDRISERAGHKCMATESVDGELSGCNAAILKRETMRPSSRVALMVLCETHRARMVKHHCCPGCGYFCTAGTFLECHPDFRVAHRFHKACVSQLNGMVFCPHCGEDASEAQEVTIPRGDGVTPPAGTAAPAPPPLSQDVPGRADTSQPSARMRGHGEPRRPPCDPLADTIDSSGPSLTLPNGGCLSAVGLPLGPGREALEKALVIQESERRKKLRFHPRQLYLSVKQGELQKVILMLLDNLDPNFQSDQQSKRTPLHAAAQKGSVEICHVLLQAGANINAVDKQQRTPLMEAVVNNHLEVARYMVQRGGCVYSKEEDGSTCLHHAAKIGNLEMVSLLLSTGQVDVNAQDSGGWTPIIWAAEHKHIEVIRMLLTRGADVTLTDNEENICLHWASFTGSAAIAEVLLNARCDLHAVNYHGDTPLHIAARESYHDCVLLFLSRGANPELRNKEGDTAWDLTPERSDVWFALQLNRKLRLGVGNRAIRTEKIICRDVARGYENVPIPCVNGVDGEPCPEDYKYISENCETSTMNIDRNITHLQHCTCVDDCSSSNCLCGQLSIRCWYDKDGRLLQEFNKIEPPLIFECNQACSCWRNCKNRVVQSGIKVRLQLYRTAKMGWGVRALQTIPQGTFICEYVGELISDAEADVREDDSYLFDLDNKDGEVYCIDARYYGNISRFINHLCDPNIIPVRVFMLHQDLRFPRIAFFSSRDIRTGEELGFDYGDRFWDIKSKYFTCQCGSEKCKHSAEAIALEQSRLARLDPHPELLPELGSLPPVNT

[4] = target: T2, Protein deacetylase HDAC6 (Homo sapiens, UniProt Q9UBN7); test: Inhibition of full length human N-terminal GST-tagged HDAC6 using fluorogenic acetylated peptide as substrate incubated for 30 mins by fluorescence plate reader assay
T2 sequence (Q9UBN7 whole entry): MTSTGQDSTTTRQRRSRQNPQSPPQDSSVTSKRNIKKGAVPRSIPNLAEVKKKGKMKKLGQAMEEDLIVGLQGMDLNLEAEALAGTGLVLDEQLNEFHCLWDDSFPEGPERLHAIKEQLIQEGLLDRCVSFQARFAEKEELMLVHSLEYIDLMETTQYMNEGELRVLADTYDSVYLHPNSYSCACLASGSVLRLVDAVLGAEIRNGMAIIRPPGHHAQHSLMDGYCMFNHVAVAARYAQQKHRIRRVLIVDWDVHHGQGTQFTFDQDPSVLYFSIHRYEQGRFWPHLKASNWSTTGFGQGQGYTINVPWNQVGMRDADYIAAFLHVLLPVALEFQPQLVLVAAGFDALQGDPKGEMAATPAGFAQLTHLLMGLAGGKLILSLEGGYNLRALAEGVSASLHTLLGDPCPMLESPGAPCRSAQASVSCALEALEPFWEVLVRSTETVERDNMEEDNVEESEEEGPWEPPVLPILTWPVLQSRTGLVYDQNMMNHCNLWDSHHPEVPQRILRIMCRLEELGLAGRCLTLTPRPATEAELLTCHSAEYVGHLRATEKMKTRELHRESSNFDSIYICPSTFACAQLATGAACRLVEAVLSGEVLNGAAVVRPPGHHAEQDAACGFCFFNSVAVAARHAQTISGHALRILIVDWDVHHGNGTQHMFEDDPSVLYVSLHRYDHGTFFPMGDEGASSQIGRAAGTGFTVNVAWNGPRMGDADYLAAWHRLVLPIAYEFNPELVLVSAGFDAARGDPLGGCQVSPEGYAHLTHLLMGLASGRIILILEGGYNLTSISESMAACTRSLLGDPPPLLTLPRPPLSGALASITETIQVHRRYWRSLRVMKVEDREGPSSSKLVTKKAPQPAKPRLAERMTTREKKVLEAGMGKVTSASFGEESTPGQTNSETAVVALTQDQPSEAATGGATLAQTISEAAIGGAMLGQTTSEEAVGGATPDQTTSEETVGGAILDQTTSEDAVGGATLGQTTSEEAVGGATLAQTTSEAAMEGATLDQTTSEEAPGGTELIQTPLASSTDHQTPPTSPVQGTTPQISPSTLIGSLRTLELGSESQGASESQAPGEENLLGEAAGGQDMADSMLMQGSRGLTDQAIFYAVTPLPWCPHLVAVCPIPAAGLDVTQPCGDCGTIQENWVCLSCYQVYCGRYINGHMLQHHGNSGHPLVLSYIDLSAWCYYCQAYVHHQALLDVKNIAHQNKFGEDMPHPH

THLE-2 = test: Cytotoxicity against human THLE-2 cells assessed as decrease in cell viability measured after 72 hrs by Vialight-plus cell proliferation assay; assay type: cell-based; settings: thle-2, 72 h
Procedure, shortened: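 Human THLE-2 cells exposed to compound for 72 h. Cytotoxicity reported as LC50 and pLC50, averaged from at least two independent experiments on different days.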

MM1.S = test: Antiproliferative activity against human MM1.S cells assessed as inhibition of cell proliferation measured up to 72 hrs by CellTiter96 Aqueous one reagent based assay; assay type: functional
[5] = Permeability of the compound in PBS/EtOH buffer (70:30) incubated for 18 hrs by UV plate reader based PAMPA assay; assay type: ADME; settings: read-out: permeability
[6] = target: T3, Histone-lysine N-methyltransferase EHMT2 (Homo sapiens) (UniProt Q96KQ7); test: Inhibition of G9A in human MM1.S cells assessed as decrease in H3K9Me2 levels up to 50 uM after 48 hrs by Western blot analysis; assay type: cell-based; settings: dose microM <=50, time 48.0 hrs
T3 sequence (whole entry): T1 sequence (Q96KQ7 whole entry)
Procedure, shortened: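 MM1.S cells exposed 48 h across a concentration range. Global H3K9Ac and H3K9me2 read by Western blot; run in duplicate.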

[7] = time hrs <=72, read-out: pGI50 (converted)

Chain of Histone deacetylase 1 (Q13547 whole entry): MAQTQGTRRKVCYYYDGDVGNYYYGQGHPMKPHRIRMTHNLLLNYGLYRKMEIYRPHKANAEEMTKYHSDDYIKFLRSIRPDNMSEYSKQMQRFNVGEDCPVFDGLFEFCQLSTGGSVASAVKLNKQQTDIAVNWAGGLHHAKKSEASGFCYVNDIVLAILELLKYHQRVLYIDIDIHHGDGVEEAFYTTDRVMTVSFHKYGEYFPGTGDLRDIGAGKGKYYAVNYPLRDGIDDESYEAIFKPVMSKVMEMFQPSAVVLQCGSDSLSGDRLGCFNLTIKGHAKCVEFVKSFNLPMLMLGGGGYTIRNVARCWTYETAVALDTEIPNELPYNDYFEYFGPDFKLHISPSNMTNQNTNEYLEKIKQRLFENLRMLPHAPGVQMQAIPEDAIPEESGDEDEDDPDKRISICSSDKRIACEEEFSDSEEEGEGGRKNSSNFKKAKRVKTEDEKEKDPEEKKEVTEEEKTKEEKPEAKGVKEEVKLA

| inhibition [6] | SMILES | IC50 (Histone deacetylase 1) [nM] | IC50 (Histone deacetylase 2) [nM] | IC50 [1] [nM] | IC50 [2] [nM] | IC50 [3] [nM] | IC50 [4] [nM] | LC50 (THLE-2) [nM] | pLC50 (THLE-2) | GI50 (MM1.S; time hrs <=72, read-out: GI50) [nM] | GI50 (MM1.S; [7]) [nM] | Papp at 18 h [5] [×10⁻⁶ cm/s] |
| --- | --- | --- | --- | --- | --- | --- | --- | --- | --- | --- | --- | --- |
|  | COc1cc2nc(-c3ccc(C)o3)nc(NCC3CCN(c4ncc(C(=O)NO)cn4)CC3)c2cc1OC | 7 | 38 | > 10000 | 21 | > 10000 | 506 |  |  |  |  |  |
|  | COc1cc2c(NC3CCN(C)CC3)cc(-c3ccc(C)o3)nc2cc1OCCCN1CCCC1 | > 10000 | > 10000 |  | > 10000 |  | > 10000 | 1780 | 5.75 | 1040 | 1070 |  |
|  | COc1cc2nc(-c3ccc(C)o3)cc(NCC3CCC(C(=O)NO)CC3)c2cc1OC (centres undefined) | 38 | 274 | 2850 | 206 | > 10000 | 41 | 9600 | 5.02 | 5830 | 5750 | 0.393 |
|  | COc1cc2nc(-c3ccc(C)o3)cc(NCC3C4CCC3CN(c3ncc(C(=O)NO)cn3)C4)c2cc1OC (centres undefined) | 22 | 125 | 1680 | 33 | > 10000 | 239 | 1350 | 5.87 | 459 | 457 | 0.959 |
| Active | COc1cc2c(cc1OCCCN1CCCC1)N=C(N)C21CCC1 |  |  |  |  |  |  |  |  |  |  |  |
|  | COc1cc2c(NCC3CCC(C(=O)NO)CC3)cc(-c3ccc(C)o3)nc2cc1OCCCN1CCCC1 (centres undefined) | 22 | 159 | 531 | 109 | 55 | 34 | 26100 | 4.58 | > 10000 | > 10000 |  |
|  | COc1cc2nc(-c3ccc(C)o3)cc(NCc3ccc(C(=O)NO)cc3)c2cc1OC | 14 | 91 | 5400 | 44 | > 10000 | 22 | 2330 | 5.63 | 520 | 525 | 0.534 |
|  | COc1cc2nc(-c3ccc(C)o3)cc(NCC3CCN(C4CC(C(=O)NO)C4)CC3)c2cc1OC (centres undefined) | 453 |  | 540 |  | > 10000 | 3180 | 10410 | 4.98 | 1980 | 2000 | 0.068 |
|  | COc1cc2c(NCc3ccc(-c4ccc(C(=O)NO)cc4)cc3)cc(-c3ccc(C)o3)nc2cc1OCCCN1CCCC1 | 45 |  | 2570 |  | 2240 | 127 | 13500 | 4.87 | 1810 | 1820 | 0.11 |
|  | COc1cc2c(NCc3ccc(C(=O)NO)cc3)cc(-c3ccc(C)o3)nc2cc1OCCCN1CCCC1 | 9 | 60 | 795 | 21 | 471 | 11 | 11300 | 4.95 | 4500 | 4470 | 0.1 |
|  | COc1cc2nc(-c3ccc(C)o3)cc(NC3CCN(c4ncc(C(=O)NO)cn4)CC3)c2cc1OC | 63 | 409 | 7140 | 73 | > 10000 | 343 | 3090 | 5.51 | 1020 | 1020 | 0.596 |
|  | COc1cc2c(NCC3CCN(C)CC3)cc(-c3ccc(C)o3)nc2cc1OCCCN1CCCC1 | > 10000 | > 10000 |  | > 10000 |  | > 10000 | 1300 | 5.89 | 3840 | 3800 |  |
|  | COc1cc2c(NCC3CCN(c4ccc(C(=O)NO)cc4)CC3)cc(-c3ccc(C)o3)nc2cc1OCCCN1CCCC1 | 78 |  | 417 |  | 269 | 67 | 9700 | 5.01 | 3760 | 3720 | 0.05 |
|  | COc1cc2nc(-c3ccc(C)o3)cc(NCC3CCN(Cc4ccc(C(=O)NO)cc4)CC3)c2cc1OC | 330 |  | 267 |  | > 10000 | 84 | 204 | 6.69 | 217 | 219 | 0.556 |
